SUMO1-SIM PPI: SUMO1-SIM interaction modulation. P63165. SUMO1 binding to a labelled peptide, TR-FRET, 1 h. inhibition, % at 20 µM. 360,000 tested, 0.33% active. AID 602429; in the data active = inhibition above about 37%
Target sequence (P63165 whole entry, looked up): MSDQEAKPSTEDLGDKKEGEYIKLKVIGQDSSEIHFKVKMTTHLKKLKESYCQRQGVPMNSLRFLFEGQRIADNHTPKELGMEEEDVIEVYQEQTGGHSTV
LMPTP block: LMPTP (human) inhibition. AID 651560. P24666. 360,000 tested, 0.22% active. recombinant LMPTP-A, OMFP fluorogenic substrate, fluorescence intensity. inhibition, % at 20 µM;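 active = compounds that cut the enzyme signal by at least half of the control window in the single-dose screen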;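 note: plate controls were DMSO wells with enzyme plus substrate for no effect and substrate without enzyme for full effect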
Target sequence (P24666 whole entry, looked up): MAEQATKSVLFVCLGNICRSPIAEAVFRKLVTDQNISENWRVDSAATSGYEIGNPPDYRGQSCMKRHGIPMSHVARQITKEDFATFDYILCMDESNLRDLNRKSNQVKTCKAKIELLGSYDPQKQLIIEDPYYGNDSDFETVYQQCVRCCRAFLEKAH
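material = LMPTP-A | quantity = 0.625 nM enzyme | reagent = OMFP substrate, 400 µM final | buffer or medium = Bis-Tris pH 6.0, DTT, detergent | detection = endpoint fluorescence intensity from OMFP dephosphorylation | dosing = single 20 µM dose | read-out basis = % inhibition relative to no-enzyme and uninhibited control wells | control set = no-enzyme and uninhibited controls | timing = 50 min at room temperature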
Scp1 inh: blocks human Scp-1 phosphatase activity. 340,000 tested, 0.88% active. inhibition, % at 20 µM. AID 493091. Recombinant Scp1, phosphopeptide, malachite green phosphate absorbance. Q9GZU7;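 active = inhibition above about 50% at 20 µM, limit read from the data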;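 note: plate controls were DMSO wells with enzyme for no effect and wells lacking enzyme for full effect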
Target sequence (Q9GZU7 76-261 limits assumed): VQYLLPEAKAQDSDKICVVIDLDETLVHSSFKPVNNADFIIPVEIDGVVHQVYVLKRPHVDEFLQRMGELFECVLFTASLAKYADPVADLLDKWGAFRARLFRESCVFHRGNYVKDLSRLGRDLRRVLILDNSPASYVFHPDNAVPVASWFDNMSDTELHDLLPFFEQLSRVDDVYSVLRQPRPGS
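Material – SCP-1 phosphatase catalytic domain, residues 76-261 · Buffer or medium – Acidic Tris acetate buffer with magnesium and detergent · Also added – Phospho 17-mer peptide substrate · Compound – single 20 µM dose, 1% DMSO · Times – 45 min room-temperature reaction, 5 min colour, 30 min stabiliser · Technique – Phosphate-binding colour reagent, absorbance read at 630 nm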
DNMT1 inh: blocks human DNA methyltransferase DNMT1; P26358; DNMT1 molecular beacon, Hinp1I cleavage, fluorescence; 360,000 tested, 0.83% active; inhibition (reported as % activation of signal), % at 10 µM; in the data active = inhibition above about 50%
STEP block: STEP (human) phosphatase inhibition; inhibition, % at 20 µM; 360,000 tested, 0.25% active; recombinant STEP, OMFP fluorogenic substrate, fluorescence;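 active = inhibition at 20 µM, scaled per plate between control wells, above about 37%, limit read from the data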;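 note: 0% = DMSO with enzyme and substrate and 100% = substrate only without enzyme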
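Test system: STEP tyrosine phosphatase / Reagent: OMFP at 25 µM / Doses: 20 µM, 1% DMSO / Read-out: percent inhibition scaled to no-enzyme and uninhibited-enzyme controls, plate-pattern corrected / Detection: FITC-channel fluorescence of OMFP product / Medium: Bis-Tris buffer pH 6.0, 2.5 mM DTT, 0.005% Tween 20 / Schedule: 20 min at room temperature, dark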
DNMT1 interf DR: shows spectral interference in the DNMT1 beacon assay; shares compounds with DNMT1 inh; IC50, µM; 200 tested, under 10 active; molecular beacon fluorescence, spectral interference counter-screen; call rule not given here
DNMT1 confirm: confirmation of human DNMT1 inhibitors; inhibition, % at 10 µM; AID 602385; shares compounds with DNMT1 inh; 2,300 tested, 8% active; DNMT1 molecular beacon HinP1I cleavage, fluorescence;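 active = average inhibition of at least 30% in the single-concentration confirmation test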
Beacon interf: beacon fluorescence artifact counter-screen. activation (fluorescence interference), % at 10 µM. DNMT1 molecular beacon spectral interference counterscreen, fluorescence 485/520. 2,300 tested, 1% active. shares compounds with DNMT1 inh. AID 602387;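 active = activation of at least 30% at 10 µM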;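 note: DNMT1 catalytic domain with a HinP1I cleavage step and a FAM/dabcyl DNA beacon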
* = called active by the depositor; ! = not confirmed by another sample. Shown are actives, neighbours in structure and some others; about 1.7% of the full set was active somewhere.

O=C(O)C(c1ccccc1)N1C(=O)/C(=C\c2ccc(-c3ccccc3Cl)o2)SC1=S (stereo unspecified) was read as SUMO1-SIM PPI 92*, LMPTP block 77*, Scp1 inh 35, DNMT1 inh 98*, STEP block 45*, DNMT1 interf DR 34*, DNMT1 confirm 69* and Beacon interf 0.
`Cc1ccc(C(=O)Nc2cccc(C(F)(F)F)c2)cc1NC(=O)c1nccn1C` gave SUMO1-SIM PPI 5, LMPTP block 4, Scp1 inh -4, DNMT1 inh 56*!, STEP block 1, DNMT1 confirm 0 and Beacon interf 5.
Screening COc1ccc(-c2cc3nc4ccccc4n3c(N)c2C#N)cc1 returned SUMO1-SIM PPI 87*, LMPTP block 58*, Scp1 inh 17, DNMT1 inh 52*, STEP block 62*, DNMT1 confirm 8 and Beacon interf 7.
`COc1ccc(-c2nnc(SCC(=O)NCc3ccco3)o2)cc1` gave SUMO1-SIM PPI -1, LMPTP block 0, Scp1 inh -4, DNMT1 inh 2 and STEP block 0.
CCC(CO)Oc1cc(NCc2ccccc2)c2ncn(C(C)C)c2c1 (stereo unspecified) was read as SUMO1-SIM PPI 0, LMPTP block 0, Scp1 inh 0, DNMT1 inh -12 and STEP block -2.
For CCOc1ccc(NC(=S)Nc2ccc3nsnc3c2)cc1 the results were SUMO1-SIM PPI 50*, LMPTP block 8, Scp1 inh -5, DNMT1 inh 85*, STEP block 8, DNMT1 confirm -1 and Beacon interf -2.
Screening O=C(CSCc1ccc(Cl)cc1)Nc1ccc(-c2nnc(-c3ccccc3)o2)cc1 returned SUMO1-SIM PPI 4, LMPTP block 17, Scp1 inh 31, DNMT1 inh 72*, STEP block 14, DNMT1 confirm 2 and Beacon interf -1.
Screening COc1cccc(CNS(=O)(=O)c2ccc3c(c2)oc(=O)n3C)c1 returned SUMO1-SIM PPI -4, LMPTP block -2, Scp1 inh 4, DNMT1 inh 2 and STEP block -2.
Cc1nc(CS(=O)(=O)c2ccc(Cl)cc2)sc1C(=O)O was read as SUMO1-SIM PPI 11, LMPTP block -1, Scp1 inh -11, DNMT1 inh 0 and STEP block 2.
For Nc1c(C(=O)NCc2ccccc2)nnn1Cc1ccc(F)cc1 the results were SUMO1-SIM PPI 4, LMPTP block 1, Scp1 inh -16, DNMT1 inh 50*, STEP block 4, DNMT1 confirm 4 and Beacon interf 6.
O=C(O)C1Nc2c(Cl)cc(Cl)c(Cl)c2C2C=CCC12 (stereo unspecified) was read as SUMO1-SIM PPI 63*, LMPTP block 70*, Scp1 inh 63*, DNMT1 inh 83*, STEP block 12, DNMT1 interf DR >99, DNMT1 confirm 85* and Beacon interf 0.
Screening C/C(CC(=O)Nc1ccccc1C#N)=N\NC(=O)c1ccncc1 returned SUMO1-SIM PPI 3, LMPTP block -1, Scp1 inh -7, DNMT1 inh 82*, STEP block -2, DNMT1 confirm 3 and Beacon interf 2.
Screening CCn1c(=O)c(C(=O)NCc2ccc(F)cc2)c(O)c2ccccc21 returned SUMO1-SIM PPI 5, LMPTP block 3, Scp1 inh -10, DNMT1 inh -3 and STEP block 2.
O=C(CSc1nc2c(sc3ccccc32)c(=O)n1CCc1ccccc1)NCc1ccco1 was read as SUMO1-SIM PPI 0, LMPTP block -1, Scp1 inh 5, DNMT1 inh 65*, STEP block 2, DNMT1 confirm 3 and Beacon interf -4.
Screening NC1=NC(c2cccc(Cl)c2)N(CCc2ccc(F)cc2)C(N)=N1 (stereo unspecified) returned SUMO1-SIM PPI -4, LMPTP block 0, Scp1 inh 0, DNMT1 inh -1 and STEP block 2.
Clc1ccc(OCc2nn3c(-c4ccccc4)nnc3s2)c(Cl)c1 was read as SUMO1-SIM PPI 1, LMPTP block 29, Scp1 inh -3, DNMT1 inh 59*, STEP block 5, DNMT1 confirm 3 and Beacon interf 3.
Screening CC[C@]1(C(=O)OC)[C@H]2C(=O)N(Cc3ccccc3)C(=O)[C@H]2[C@H]2CN=C(SCc3ccc(C)cc3)N21 returned SUMO1-SIM PPI 0, LMPTP block -1, Scp1 inh 7, DNMT1 inh 4 and STEP block 0.
`Cc1ccc(NC(=O)CCn2cc(C(F)(F)F)ccc2=O)cc1` gave SUMO1-SIM PPI 2, LMPTP block 1, Scp1 inh 7, DNMT1 inh -3 and STEP block -3.
`O=C(N/N=C/c1ccc([N+](=O)[O-])cc1)c1cc(-c2ccc3c(c2)OCO3)n[nH]1` gave SUMO1-SIM PPI 14, LMPTP block 4, Scp1 inh -8, DNMT1 inh 50*, STEP block 1, DNMT1 confirm 0 and Beacon interf -6.
For Cc1ccc(-n2nc3ccc(NC(=O)c4cccc([N+](=O)[O-])c4C)cc3n2)cc1 the results were SUMO1-SIM PPI -1, LMPTP block 2, Scp1 inh -1, DNMT1 inh 63*, STEP block 1, DNMT1 confirm 4 and Beacon interf 3.
For CCc1nc2ccc(C(=O)NCC3CCCCC3)cn2c1N(C)C(=O)c1cccc(OC)c1 the results were SUMO1-SIM PPI -4, LMPTP block -3, DNMT1 inh 1 and STEP block 1.
`CCS(=O)(=O)c1ccc2c(c1)N(S(C)(=O)=O)CC(C(=O)NN)O2` (stereo unspecified) gave SUMO1-SIM PPI 1, LMPTP block -1, Scp1 inh -2, DNMT1 inh -1 and STEP block 2.
For Cn1c(=O)c2cc(S(=O)(=O)NC(C(=O)Nc3cccc(F)c3)c3ccccc3)ccc2n(C)c1=O (stereo unspecified) the results were SUMO1-SIM PPI 4, LMPTP block 0, Scp1 inh -7, DNMT1 inh 83*, STEP block -8, DNMT1 confirm 1 and Beacon interf 4.
Screening Cc1ccc([C@H]2C[C@@H](n3cc(COC(=O)c4ccccc4)nn3)[C@H](O)CN2C(=O)c2cccs2)cc1 returned SUMO1-SIM PPI 9, LMPTP block 0, DNMT1 inh 0 and STEP block 0.
Screening CC(C)CCNC(=O)c1cc(-c2ccco2)nc2ccccc12 returned SUMO1-SIM PPI -7, LMPTP block 0, Scp1 inh -4, DNMT1 inh -4 and STEP block 0.
Screening COc1ccc(-n2nc(C(=O)NCC(=O)Nc3cccc(Cl)c3)c3ccccc3c2=O)cc1OC returned SUMO1-SIM PPI -65, LMPTP block 34, Scp1 inh 38, DNMT1 inh 60*, STEP block 10, DNMT1 confirm -3 and Beacon interf -7.
